Assay results as given in ChEMBL document CHEMBL1131531, “cycloSal-2',3'-dideoxy-2',3'-didehydrothymidine monophosphate (cycloSal-d4TMP): synthesis and antiviral evaluation of a new d4TMP delivery system” (J Med Chem, 1998).

Legend:
[1] = Partition coefficient was measured.; format: ADME; details: octanol/water
Summary of the method: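 Compound dissolved in 1-octanol and mixed with equal volume of phosphate buffer (10 mmol, pH 6.8). Vortexed 10 min, phases separated by centrifugation. Each phase analysed by reversed-phase HPLC (UV 265 nm). Pa taken as the quotient of peak areas.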

[2] = Half-life period was measured in 30 mM TRIS buffer at pH 6.9 at 37 degree C; format: ADME
[3] = Half-life period was measured in 30 mM sodium borate buffer at pH 8.9 at 37 degree C; format: ADME
[4] = Half-life period was measured in 30 mM sodium phosphate buffer at pH 7.3 at 37 degree C; format: ADME
[5] = Half-life period was measured in RPMI-1640 culture medium at 37 degree C with 10% heat-inactivated fetal calf serum..; format: ADME; details: cattle
[6] = Half-life period was measured in RPMI-1640 culture medium at 37 degree C without FCS.; format: ADME; details: RPMI-1640 culture medium without FCS
CCRF-CEM [7] = test: (§1) Antiviral activity was measured on HIV-2 in mutant thymidine kinase-deficient CEM/TK- cells; format: functional, cell-based; details: Homo sapiens
CCRF-CEM [8] = test: The cytotoxicity was measured on wild type CEM/O cells.; format: functional; details: Homo sapiens
CCRF-CEM [9] = test: Antiviral activity was measured on HIV-1 in wild-type CEM/O cells; format: functional, cell-based, Homo sapiens
CCRF-CEM [10] = test: Antiviral activity was measured on HIV-2 in wild-type CEM/O cells; format: functional, cell-based, Homo sapiens
MT4 [11] = test: Antiviral activity was measured on HIV-1 in MT-4 cells; format: functional, cell-based; details: Homo sapiens
MT4 [12] = test: Antiviral activity was measured on HIV-2 in MT-4 cells; format: functional, cell-based; details: Homo sapiens
CCRF-CEM [13] = test: The cytotoxicity was measured on wild type CEM/O cells; format: functional; details: Homo sapiens
CCRF-CEM [14] = test: as §1; format: functional, cell-based; details: Homo sapiens; remark: listed apart in the source
Summary of the method: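 CEM/O or TK-deficient CEM/TK- cells at 4 × 10⁵ cells/mL infected with HIV-1 (HTLV-IIIB) or HIV-2 (LAV 2) at ~100 CCID50/mL. Infected suspension mixed 1:1 with serial compound dilutions. Giant cell formation scored microscopically after 4 days.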

CCRF-CEM [15] = test: Antiviral activity was measured on HIV-2 in mutant thymidine kinase-deficient CEM/TK- cells for R configuration; format: functional, cell-based; details: Homo sapiens
CCRF-CEM [16] = test: Antiviral activity was measured on HIV-2 in mutant thymidine kinase-deficient CEM/TK- cells for S configuration; format: functional, cell-based; details: Homo sapiens
CCRF-CEM [17] = test: The cytotoxicity was measured on wild type CEM/O cells for R configuration; format: functional; details: Homo sapiens
CCRF-CEM [18] = test: The cytotoxicity was measured on wild type CEM/O cells for S configuration; format: functional; details: Homo sapiens
CCRF-CEM [19] = test: Antiviral activity was measured on HIV-1 in wild-type CEM/O cells for R configuration; format: functional, cell-based; details: Homo sapiens
CCRF-CEM [20] = test: Antiviral activity was measured on HIV-1 in wild-type CEM/O cells for S configuration; format: functional, cell-based; details: Homo sapiens
CCRF-CEM [21] = test: Antiviral activity was measured on HIV-2 in wild-type CEM/O cells for R configuration; format: functional, cell-based; details: Homo sapiens
CCRF-CEM [22] = test: Antiviral activity was measured on HIV-2 in wild-type CEM/O cells for S configuration; format: functional, cell-based; details: Homo sapiens
MT4 [23] = test: Antiviral activity was measured on HIV-1 in MT-4 cells for R configuration; format: functional, cell-based; details: Homo sapiens
MT4 [24] = test: Antiviral activity was measured on HIV-2 in MT-4 cells for R configuration; format: functional, cell-based; details: Homo sapiens

## COc1ccc2c(c1)COP(=O)(OC[C@@H]1C=C[C@H](n3cc(C)c(=O)[nH]c3=O)O1)O2 (stereo partly specified)
[1]
  Pa: 2.3
[2]
  half-life: 28.3 h
[3]
  half-life: 1.07 h
[4]
  half-life: 7.2 h
[5]
  half-life: 4.3 h
[6]
  half-life: 7.2 h
CCRF-CEM [7]
  EC50: 800 nM
CCRF-CEM [8]
  CC50: 39000 nM
CCRF-CEM [9]; Homo sapiens, CCRF-CEM
  EC50: 180 nM
CCRF-CEM [10]; Homo sapiens, CCRF-CEM
  EC50: 700 nM

## Cc1cc(C)c2c(c1)COP(=O)(OCC1C=CC(n3cc(C)c(=O)[nH]c3=O)O1)O2 (stereo unspecified)
[1]
  Pa: 15.3

## Cc1ccc2c(c1)COP(=O)(OC[C@@H]1C=C[C@H](n3cc(C)c(=O)[nH]c3=O)O1)O2 (stereo partly specified)
[1]
  Pa: 5.4

## Cc1cn([C@H]2C=C[C@@H](CO)O2)c(=O)[nH]c1=O [STAVUDINE]
[1]
  Pa: 0.15
CCRF-CEM [7]
  EC50: 15000 nM
CCRF-CEM [8]
  CC50: 56000 nM
CCRF-CEM [9]; Homo sapiens, CCRF-CEM
  EC50: 180 nM
CCRF-CEM [9]; ccrf-cem
  EC50: 180 nM
CCRF-CEM [10]; Homo sapiens, CCRF-CEM
  EC50: 260 nM
CCRF-CEM [10]; ccrf-cem
  EC50: 260 nM
MT4 [11]
  EC50: 18 nM
MT4 [12]
  EC50: 22 nM
CCRF-CEM [13]
  CC50: 56000 nM

## Cc1cccc(CO)c1O
CCRF-CEM [8]
  CC50: > 250000 nM
CCRF-CEM [9]; Homo sapiens, CCRF-CEM
  EC50: > 250000 nM
CCRF-CEM [10]; Homo sapiens, CCRF-CEM
  EC50: > 250000 nM

## Cc1cn(C2C=CC(COP3(=O)OCc4cc(Cl)ccc4O3)O2)c(=O)[nH]c1=O (stereo unspecified)
[1]
  Pa: 7.6
CCRF-CEM [8]
  CC50: 49000 nM
CCRF-CEM [14]
  EC50: 2670 nM
CCRF-CEM [10]; Homo sapiens, CCRF-CEM
  EC50: 1400 nM
MT4 [11]
  EC50: 31 nM
MT4 [12]
  EC50: 38 nM

## Cc1cn([C@H]2C[C@H](N=[N+]=[N-])[C@@H](CO)O2)c(=O)[nH]c1=O [ZIDOVUDINE]
CCRF-CEM [7]
  EC50: > 100000 nM
CCRF-CEM [8]
  CC50: > 100000 nM
CCRF-CEM [9]; Homo sapiens, CCRF-CEM
  EC50: 7 nM

## Cc1cn([C@H]2C=C[C@@H](COP3(=O)OCc4ccccc4O3)O2)c(=O)[nH]c1=O (stereo partly specified)
[1]
  Pa: 1.9

## COc1cccc2c1OP(=O)(OCC1C=CC(n3cc(C)c(=O)[nH]c3=O)O1)OC2 (stereo unspecified)
[1]
  Pa: 1.4
[2]
  half-life: 9.5 h
[3]
  half-life: 0.4 h
[4]
  half-life: 1.4 h
[5]
  half-life: 2 h
[6]
  half-life: 3.2 h
CCRF-CEM [7]
  EC50: 170 nM
CCRF-CEM [15]
  EC50: 120 nM
CCRF-CEM [16]
  EC50: 9670 nM
CCRF-CEM [17]
  CC50: 38000 nM
CCRF-CEM [18]
  CC50: 84000 nM
CCRF-CEM [8]
  CC50: 35000 nM
CCRF-CEM [9]; Homo sapiens, CCRF-CEM
  EC50: 170 nM
CCRF-CEM [19]
  EC50: 140 nM
CCRF-CEM [20]
  EC50: 470 nM
CCRF-CEM [10]; Homo sapiens, CCRF-CEM
  EC50: 420 nM
CCRF-CEM [21]
  EC50: 170 nM
CCRF-CEM [22]
  EC50: 1030 nM

## Cc1cccc2c1OP(=O)(OC[C@@H]1C=C[C@H](n3cc(C)c(=O)[nH]c3=O)O1)OC2 (stereo partly specified)
[1]
  Pa: 5.1
[2]
  half-life: 68.5 h
[3]
  half-life: 1.5 h
[4]
  half-life: 10.2 h
[5]
  half-life: 9.1 h
[6]
  half-life: 16 h
CCRF-CEM [7]
  EC50: 93 nM
CCRF-CEM [15]
  EC50: 63 nM
CCRF-CEM [16]
  EC50: 700 nM
CCRF-CEM [17]
  CC50: 11000 nM
CCRF-CEM [18]
  CC50: 76000 nM
CCRF-CEM [8]
  CC50: 21000 nM
CCRF-CEM [9]; Homo sapiens, CCRF-CEM
  EC50: 87 nM
CCRF-CEM [19]
  EC50: 80 nM
CCRF-CEM [20]
  EC50: 420 nM
CCRF-CEM [10]; Homo sapiens, CCRF-CEM
  EC50: 120 nM
CCRF-CEM [21]
  EC50: 67 nM
CCRF-CEM [22]
  EC50: 1100 nM
MT4 [11]
  EC50: 28 nM
MT4 [23]
  EC50: 12 nM
MT4 [12]
  EC50: 33 nM
MT4 [24]
  EC50: 11 nM

## OCc1ccccc1O [SALICYL ALCOHOL]
CCRF-CEM [8]
  CC50: > 250000 nM
CCRF-CEM [9]; Homo sapiens, CCRF-CEM
  EC50: > 250000 nM
CCRF-CEM [10]; Homo sapiens, CCRF-CEM
  EC50: > 250000 nM

## COc1ccc(O)c(CO)c1
CCRF-CEM [8]
  CC50: 158000 nM
CCRF-CEM [9]; Homo sapiens, CCRF-CEM
  EC50: > 250000 nM
CCRF-CEM [10]; Homo sapiens, CCRF-CEM
  EC50: > 250000 nM

## Cc1cn([C@H]2C=C[C@@H](COP3(=O)OCc4cc([N+](=O)[O-])ccc4O3)O2)c(=O)[nH]c1=O (stereo partly specified)
[1]
  Pa: 1.5
CCRF-CEM [8]
  CC50: 75000 nM
CCRF-CEM [9]; Homo sapiens, CCRF-CEM
  EC50: 290 nM
CCRF-CEM [14]
  EC50: 40000 nM
CCRF-CEM [10]; Homo sapiens, CCRF-CEM
  EC50: 400 nM
